The record followed here is ChEMBL document CHEMBL1145820, “Design, synthesis, and evaluation of novel boronic-chalcone derivatives as antitumor agents” (J Med Chem, 2003).

Structures are written as SMILES.

Common to all, as to type: functional, cell-based
One assay has as its system MDA-MB-231. In words: Inhibitory activity against MDA-MB-231 human breast cell line. An outline of the steps:
(§1)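 Cells kept in DMEM with 5% FBS, 2 mM glutamine and penicillin/streptomycin at 37 °C, 5% CO2. Cells plated and attached for 24 h, then exposed to 0.5-100 µM compound (10 mM DMSO stocks) for 96 h in quadruplicate wells. MTT (1 mg/mL, serum-free medium) was added for 4 h, formazan dissolved in DMSO:ethanol 1:1, and A540 read. IC50 taken from log plots of percent of control; two runs.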

The subject of the next assay is MDA-MB-435. Briefly: Inhibitory activity against MDA-MB-435 human breast cell line. An outline of the steps:
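Cells kept in IMEM with 5% FBS and 2 mM glutamine at 37 °C, 5% CO2. After 24 h attachment, cells were exposed in quadruplicate wells to 0.5-100 µM compound (10 mM DMSO stocks) for 96 h. Read-out was MTT (1 mg/mL, 4 h), with formazan dissolved in DMSO:ethanol and absorbance at 540 nm. IC50 came from log plots of percent of control vs concentration; assayed twice.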

In the next assay the test system is MCF-10A. Briefly: Inhibitory activity against MCF-10A human breast cell line.
Another assay has as its system MCF7. Briefly: Inhibitory activity against Wt-MCF7 human breast cell line. An outline of the steps: as §1
A further assay concerns MCF-12A. Briefly: Inhibitory activity against MCF-12A human breast cell line.

For the molecule `O=C(/C=C/c1ccc(I)cc1)c1ccc(O)cc1`, the 50% inhibitory concentration (IC50) in the assay on MDA-MB-231 was determined as 8 µM; in the assay on MDA-MB-435, 4.5 µM; in the assay on MCF-10A, 15 µM; with MCF7, 7 µM; in the assay on MCF-12A, 30 µM.

Regarding `O=C(O)COc1ccc(C(=O)/C=C/c2ccc(I)cc2)cc1`, the IC50 in the assay with MDA-MB-231 turned out to be 44 µM; with MDA-MB-435 it was 18 µM; in the assay on MCF-10A it was 44 µM; in the assay with MCF7, 9 µM; in the assay with MCF-12A it was 38 µM.

Take `O=C(/C=C/c1ccc(Cl)c(Cl)c1)c1ccc(B(O)O)cc1`: the IC50 in the assay on MDA-MB-231 turned out to be 9.5 µM; in the assay with MDA-MB-435, 3.5 µM; in the assay with MCF-10A it was 18 µM; in the assay on MCF7 it was 5 µM; in the assay on MCF-12A it was 11 µM.

Turning to `O=C(/C=C/c1ccc(B(O)O)cc1)c1ccc(Cl)c(Cl)c1`, the IC50 stood at 8 µM in the assay on MDA-MB-231; 4 µM in the assay with MDA-MB-435; 18 µM in the assay on MCF-10A; 5.5 µM with MCF7; 15 µM with MCF-12A.

Turning to `O=C(/C=C/c1ccc(F)c(Br)c1)c1ccc(B(O)O)cc1`, the IC50 with MDA-MB-231 stood at 9.5 µM; in the assay on MDA-MB-435, 8.8 µM; in the assay with MCF-10A, 17 µM; in the assay with MCF7, 8.5 µM; in the assay on MCF-12A, 38 µM.

Regarding `O=C(/C=C/c1ccccc1)c1ccc[nH]1`, the IC50 with MDA-MB-231 is 15 µM; in the assay on MDA-MB-435 it was 15 µM; with MCF-10A, 63 µM; in the assay with MCF7 it was 9 µM; in the assay on MCF-12A, 38 µM.

With `O=C(/C=C/c1ccc(B(O)O)cc1)c1ccc[nH]1`, the IC50 in the assay on MDA-MB-231 amounted to 23 µM; in the assay on MDA-MB-435 it was 15 µM; in the assay on MCF-10A, 38 µM; with MCF7, 19 µM; in the assay on MCF-12A, 60 µM.

In the case of `O=C(/C=C/c1ccc(I)cc1)c1ccc(B(O)O)cc1`, the IC50 in the assay on MDA-MB-231 was found to be 8.8 µM; in the assay with MDA-MB-435, 10 µM; with MCF-10A it was 75 µM; in the assay with MCF7, 7 µM; in the assay on MCF-12A, 63 µM.

Take `O=C(O)COc1ccc(C(=O)/C=C/c2ccc(Cl)c(Cl)c2)cc1`: the IC50 with MDA-MB-231 was 9 µM; with MDA-MB-435, 9 µM; in the assay with MCF-10A it was 13 µM; in the assay on MCF7, 13 µM; with MCF-12A, 15 µM.

With `O=C(/C=C/c1ccc(F)c(Cl)c1)c1ccc(B(O)O)cc1`, the IC50 with MDA-MB-231 is 8.5 µM; in the assay with MDA-MB-435 it was 16 µM; with MCF-10A, 25 µM; in the assay with MCF7 it was 6 µM; in the assay with MCF-12A, 22 µM.

In the case of `O=C(/C=C/c1ccc(I)cc1)c1ccc(OCB(O)O)cc1`, the IC50 came out at 11 µM in the assay with MDA-MB-231; 18 µM with MDA-MB-435; 38 µM in the assay with MCF-10A; 9.5 µM with MCF7; 100 µM in the assay with MCF-12A.

With `O=C(/C=C/c1ccc(F)c(F)c1)c1ccc(B(O)O)cc1`, the IC50 with MDA-MB-231 was found to be 8.8 µM; with MDA-MB-435, 8.8 µM; with MCF-10A it was 18 µM; with MCF7, 7.8 µM; with MCF-12A, 39 µM.

On to `O=C(O)COc1ccc(/C=C/C(=O)c2ccc(Cl)c(Cl)c2)cc1`, for which the IC50 is 18 µM in the assay with MDA-MB-231; 13 µM in the assay on MDA-MB-435; 12 µM with MCF-10A; 15 µM in the assay with MCF7; 28 µM with MCF-12A.
